The subject of test [1] is Streptococcus pneumoniae. Nature of the test: Antibacterial activity against multidrug-resistant Streptococcus pneumoniae ATCC 700673 by broth microdilution assay. The class given is functional.
The subject of test [2] is Escherichia coli. Nature of the test: Antibacterial activity against Escherichia coli ATCC 25922 at 64 ug/mL by broth microdilution assay. It counts as functional, organism-based. A general note: Dilution methods test growth across graded concentrations, often in twofold steps.
The subject of test [3] is Stenotrophomonas maltophilia. Nature of the test: Antibacterial activity against Stenotrophomonas maltophilia ATCC 13637 at 64 ug/mL by broth microdilution assay. The class given is functional, organism-based.
In test [4] the test system is Cryptococcus neoformans. Nature of the test: Antifungal activity against Cryptococcus neoformans ATCC 90112 at 64 ug/mL by broth microdilution assay. It counts as functional, organism-based.
Test [5] has as its system Streptococcus pyogenes. Nature of the test: Antibacterial activity against Streptococcus pyogenes clinical isolate by broth microdilution assay. The class given is functional.
Test [6] deals with BXPC-3. Nature of the test: Cytotoxicity against human BxPC3 cells after 48 hrs by sulforhodamine B assay. The conditions noted are these: BXPC-3, 48 h. It counts as functional. In outline: (§1)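 Cells were grown in RPMI-1640 with 5% fetal bovine serum in 96-well plates for 24 h, then exposed to serial dilutions in DMSO vehicle for 48 h. Plates were fixed with trichloroacetic acid, stained with sulforhodamine B and read for optical density. GI50 is the concentration giving a 50% reduction in net protein increase.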
Background: The SRB assay estimates cell density from bound dye.

Test [7] deals with Staphylococcus aureus. Nature of the test: Antibacterial activity against Staphylococcus aureus ATCC 29213 at 64 ug/mL by broth microdilution assay. It counts as functional, organism-based.
For test [8], the system named is Enterobacter cloacae. Nature of the test: Antibacterial activity against Enterobacter cloacae ATCC 13047 at 64 ug/mL by broth microdilution assay. The class given is functional, organism-based.
The test system of test [9] is Neisseria gonorrhoeae. Nature of the test: Antibacterial activity against Neisseria gonorrhoeae ATCC 49226 at 64 ug/mL by broth microdilution assay. The class given is functional, organism-based.
The subject of test [10] is Streptococcus pneumoniae. Nature of the test: Antibacterial activity against Streptococcus pneumoniae by broth microdilution assay in presence of 25% heat inactivated human serum. It counts as functional.
Test [11] concerns P388. Nature of the test: Cytotoxicity against mouse P388 cells after 48 hrs by coulter counter method. It counts as functional. The settings on record: P388, 48 h, read-out: ED50 (the source's name). In outline: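 Murine lymphocytic leukemia P388 cells were preincubated for 24 h in Fisher medium with 10% horse serum, then incubated 48 h with serial dilutions in DMSO vehicle. Cells were counted on a Coulter particle counter, and ED50 was taken as the concentration giving 50% growth inhibition.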

Test [12] concerns Streptococcus pyogenes. Nature of the test: Antibacterial activity against Streptococcus pyogenes clinical isolate by broth microdilution assay in presence of 25% heat inactivated human serum. It counts as functional.
For test [13], the system named is MCF7. Nature of the test: Cytotoxicity against human MCF7 cells after 48 hrs by sulforhodamine B assay. It counts as functional. The settings on record: MCF7, 48 h. In outline: as §1
The subject of test [14] is Streptococcus pneumoniae. Nature of the test: Antibacterial activity against Streptococcus pneumoniae ATCC 6303 by broth microdilution assay. The class given is functional.
Test [15] concerns Enterococcus faecalis. Nature of the test: Antibacterial activity against Enterococcus faecalis ATCC 29212 at 64 ug/mL by broth microdilution assay. It counts as functional, organism-based.
The subject of test [16] is Micrococcus luteus. Nature of the test: Antibacterial activity against Micrococcus luteus Presque Isle 456 at 64 ug/mL by broth microdilution assay. The class given is functional, organism-based.
For test [17], the system named is NCI-H460. Nature of the test: Cytotoxicity against human NCI-H460 cells after 48 hrs by sulforhodamine B assay. The class given is functional. The conditions noted are these: NCI-H460, 48 h. A digest of the protocol: as §1
Test [18] deals with KM-20L2. Nature of the test: Cytotoxicity against human KM20L2 cells after 48 hrs by sulforhodamine B assay. It counts as functional. The conditions noted are these: KM-20L2, 48 h. A digest of the protocol:
as §1

The test system of test [19] is DU-145. Nature of the test: Cytotoxicity against human DU145 cells after 48 hrs by sulforhodamine B assay. The class given is functional. The conditions noted are these: DU-145, 48 h. A digest of the protocol: as §1
The subject of test [20] is Candida albicans. Nature of the test: Antifungal activity against Candida albicans ATCC 90028 at 64 ug/mL by broth microdilution assay. It counts as functional, organism-based.
Test [21] relates to Streptococcus pneumoniae. Nature of the test: Antibacterial activity against penicillin-resistant Streptococcus pneumoniae clinical isolate by broth microdilution assay. The class given is functional.
The test system of test [22] is SF-268. Nature of the test: Cytotoxicity against human SF268 cells after 48 hrs by sulforhodamine B assay. It counts as functional. The conditions noted are these: SF-268, 48 h. In outline:
as §1

Results on three compounds are retold here after ChEMBL document CHEMBL1151986, “Antineoplastic agents. 570. Isolation and structure elucidation of bacillistatins 1 and 2 from a marine Bacillus silvestris” (2009).

Molecules are shown by their SMILES. ≈ marks a conversion by molar mass, not a printed value. Calls of active or inactive are those of the source. The rule behind the calls is not given here.

A word on the MBC: it is the lowest tested concentration that kills the bacteria rather than only halting them. A high value points to weaker bactericidal potency. For orientation: MIC means the least concentration at which growth counts as inhibited. For orientation: GI50 means the concentration at which growth is held to half of that of the control. With `CC[C@H](C)[C@H]1OC(=O)[C@H](C(C)C)NC(=O)[C@H](C)OC(=O)[C@@H](C(C)C)NC(=O)[C@@H]([C@@H](C)CC)OC(=O)[C@H](C(C)C)NC(=O)[C@H](C)OC(=O)[C@@H](C(C)C)NC(=O)[C@@H](CC(C)C)OC(=O)[C@H](C(C)C)NC(=O)[C@H](C)OC(=O)[C@@H](C(C)C)NC1=O`, the MBC is < 0.5 µg/mL in [1], > 16 µg/mL in test [5], 2 µg/mL (≈ 1730 nM) in test [14] and 1 µg/mL (≈ 867 nM) in test [21]. Also, the MIC in test [1] is < 0.5 µg/mL; in test [5] it was 2 µg/mL (≈ 1730 nM); in test [10] it was > 64 µg/mL; in test [12], > 64 µg/mL; in [14], 1 µg/mL (≈ 867 nM); in test [21] it was 1 µg/mL (≈ 867 nM). In addition, the outcome in [2], in test [3], in test [4], in test [7], in test [8] and in test [9] was inactive. Also, the outcome in [15], in test [16] and in test [20] was inactive. Further, the concentration for 50% growth inhibition (GI50) in [6] is 0.00034 µg/mL (≈ 0.295 nM); in [13], 0.00031 µg/mL (≈ 0.269 nM); in [17], 0.00045 µg/mL (≈ 0.39 nM); in test [18] it was 0.00026 µg/mL (≈ 0.225 nM); in test [19] it was 0.00086 µg/mL (≈ 0.746 nM); in test [22], 0.0018 µg/mL (≈ 1.56 nM). The EC50 in test [11] amounted to 0.013 µg/mL (≈ 11.3 nM).

Turning to `CC[C@H](C)[C@H]1OC(=O)[C@H](C(C)C)NC(=O)[C@H](C)OC(=O)[C@@H](C(C)C)NC(=O)[C@@H]([C@@H](C)CC)OC(=O)[C@H](C(C)C)NC(=O)[C@H](C)OC(=O)[C@@H](C(C)C)NC(=O)[C@@H]([C@@H](C)CC)OC(=O)[C@H](C(C)C)NC(=O)[C@H](C)OC(=O)[C@@H](C(C)C)NC1=O` [BACILLISTATIN 1], the minimal bactericidal concentration (MBC) in test [1] was 1 µg/mL (≈ 867 nM); in test [5] it was > 32 µg/mL; in test [14] it was 4 µg/mL (≈ 3470 nM); in test [21], 2 µg/mL (≈ 1730 nM). For the same compound, the MIC in test [1] was < 0.5 µg/mL; in [5] it was 2 µg/mL (≈ 1730 nM); in [10], > 64 µg/mL; in test [12], > 64 µg/mL; in test [14], 2 µg/mL (≈ 1730 nM); in test [21], 1 µg/mL (≈ 867 nM). The result in [2], in test [3], in [4], in test [7], in test [8] and in test [9] was inactive. Besides, the result in [15], in [16] and in [20] was inactive. Besides, the GI50 in test [6] was 0.00095 µg/mL (≈ 0.824 nM); in [13], 0.00061 µg/mL (≈ 0.529 nM); in test [17] it was 0.0023 µg/mL (≈ 1.99 nM); in test [18] it was 0.00087 µg/mL (≈ 0.754 nM); in test [19] it was 0.0015 µg/mL (≈ 1.3 nM); in test [22], 0.00045 µg/mL (≈ 0.39 nM). Further, the EC50 in [11] was 0.023 µg/mL (≈ 19.9 nM).

`CC(C)[C@@H]1NC(=O)[C@H](C)OC(=O)[C@@H](C(C)C)NC(=O)[C@@H](C(C)C)OC(=O)[C@H](C(C)C)NC(=O)[C@H](C)OC(=O)[C@@H](C(C)C)NC(=O)[C@@H](C(C)C)OC(=O)[C@H](C(C)C)NC(=O)[C@H](C)OC(=O)[C@@H](C(C)C)NC(=O)[C@@H](C(C)C)OC1=O` [VALINOMYCIN]: the concentration for 50% growth inhibition (GI50) in test [6] came to 0.0019 µg/mL (≈ 1.71 nM); in test [13], 0.001 µg/mL (≈ 0.9 nM); in [17], 0.0025 µg/mL (≈ 2.25 nM); in test [18] it was 0.0008 µg/mL (≈ 0.72 nM); in test [19] it was 0.0035 µg/mL (≈ 3.15 nM); in test [22], 0.0027 µg/mL (≈ 2.43 nM). Moreover, the EC50 in test [11] is 0.12 µg/mL (≈ 108 nM).
